Source: ChEMBL document CHEMBL1140534, “Heteroaryl beta-tetralin ureas as novel antagonists of human TRPV1” (Bioorg Med Chem Lett, 2007)
pIC50, pKi: −log10 of the molar value.

Tests used:
[1] = target: T1, Transient receptor potential cation channel subfamily V member 1 (Homo sapiens, UniProt Q8NER1); experiment: Displacement of [3H]RTX from human TRPV1 expressed in HEK293 cells; format: cell-based
Method in brief: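 Membranes from hTRPV1/HEK293 cells, prepared in HEPES buffer pH 7.4 (20 mM HEPES, NaCl, sucrose, MgCl2, CaCl2, KCl). Incubated 60 min at 37 °C with 0.3–0.6 nM [3H]-RTX. Samples cooled on ice, alpha-acid glycoprotein added, then centrifuged and pellets counted by scintillation. Nonspecific binding defined with 200 nM unlabeled RTX. Reported as Ki.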

[2] = target: T1, Transient receptor potential cation channel subfamily V member 1; experiment: Antagonist activity at human recombinant TRPV1 expressed in HEK293 cells assessed as inhibition of capsaicin-induced calcium by FLIPR method; format: functional, cell-based
Method in brief: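 Stably transfected hTRPV1/HEK293 cells grown on poly-D-lysine for 2 days, then loaded with Fluo-3/AM for 1 h. Each well receives a single compound concentration. Intracellular Ca2+ is read by FLIPR for 3 min before capsaicin is added at a final 15 nM to fully activate TRPV1. Antagonist potency is reported as IC50.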

T1 sequence (Q8NER1 whole entry): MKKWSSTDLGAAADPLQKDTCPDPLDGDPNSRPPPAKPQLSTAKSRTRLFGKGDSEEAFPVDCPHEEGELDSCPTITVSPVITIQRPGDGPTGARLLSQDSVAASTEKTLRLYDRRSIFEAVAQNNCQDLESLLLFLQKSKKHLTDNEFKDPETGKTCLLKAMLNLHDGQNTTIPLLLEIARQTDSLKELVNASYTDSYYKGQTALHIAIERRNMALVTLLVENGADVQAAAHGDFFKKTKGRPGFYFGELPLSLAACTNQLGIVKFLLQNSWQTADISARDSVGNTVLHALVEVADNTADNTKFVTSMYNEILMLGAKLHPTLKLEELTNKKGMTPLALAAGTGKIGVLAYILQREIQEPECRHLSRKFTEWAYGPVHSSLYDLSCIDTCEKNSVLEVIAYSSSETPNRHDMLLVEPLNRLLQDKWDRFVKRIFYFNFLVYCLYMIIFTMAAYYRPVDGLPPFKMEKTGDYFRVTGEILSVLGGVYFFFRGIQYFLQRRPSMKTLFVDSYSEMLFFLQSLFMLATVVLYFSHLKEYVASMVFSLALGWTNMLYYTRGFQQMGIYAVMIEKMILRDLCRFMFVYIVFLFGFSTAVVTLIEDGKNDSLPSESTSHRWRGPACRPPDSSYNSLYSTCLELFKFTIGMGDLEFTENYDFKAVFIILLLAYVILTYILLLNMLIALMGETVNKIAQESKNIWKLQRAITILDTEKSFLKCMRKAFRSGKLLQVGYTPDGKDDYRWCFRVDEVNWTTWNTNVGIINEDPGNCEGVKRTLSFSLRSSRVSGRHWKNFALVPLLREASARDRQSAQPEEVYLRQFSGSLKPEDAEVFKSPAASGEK

| Compound | pKi [1] | pIC50 [2] |
| --- | --- | --- |
| O=C(NCC(Cc1ccccc1)c1ccc(F)cc1)Nc1cccc2cnccc12 (centres undefined) | 8.10 | 8.30 |
| COc1ccc2c(c1)CCC(NC(=O)Nc1cccc3cnccc13)C2Cc1ccc(C#N)cc1 (centres undefined) | 7.77 | 7.68 |
| COc1ccc(CC2c3ccc(OC)cc3CCC2NC(=O)Nc2cccc3cnccc23)cc1 (centres undefined) | 8.10 | 7.44 |
| O=C(Nc1cccc2cnccc12)NC1CCc2ccccc2C1Cc1ccccc1 (centres undefined) | 8.40 | 7.70 |
| O=C(Nc1cccc2cnccc12)NC1CCc2c(Cl)cccc2C1Cc1ccccc1 (centres undefined) | 8.70 | 7.80 |
| COc1cc2c(cc1OC)C(Cc1ccccc1)C(NC(=O)Nc1cccc3cnccc13)CC2 (centres undefined) | 7.70 | 6.64 |
| O=C(Nc1cccc2ccc(O)cc12)NC1CCc2cc(F)ccc2C1Cc1ccc(C(F)(F)F)cc1 (centres undefined) | 7.66 | 6.44 |
| O=C(NCC(Cc1cccc(C(F)(F)F)c1)c1ccc(F)cc1)Nc1cccc2cnccc12 (centres undefined) | 7.70 | 7.72 |
| COc1ccc(C(CNC(=O)Nc2cccc3cnccc23)Cc2ccccc2)cc1 (centres undefined) | 8.22 | 7.85 |
| COc1ccc(C(C)CNC(=O)Nc2cccc3cnccc23)cc1 (centres undefined) | 5.89 | 6.17 |
| O=C(NCC(Cc1ccccc1)c1ccc(C(F)(F)F)cc1)Nc1cccc2cnccc12 (centres undefined) | 8.40 | – |
| COc1ccc2c(c1)CCC(NC(=O)Nc1cccc3cnccc13)C2Cc1ccc(C(F)(F)F)cc1 (centres undefined) | 8.70 | 8.70 |
| COc1ccc2c(c1)CCC(NC(=O)Nc1cccc3ccc(O)cc13)C2Cc1ccccc1 (centres undefined) | 8.00 | 7.22 |
| O=C(Nc1cccc2cnccc12)NC1CCc2ccc(Cl)cc2C1Cc1ccccc1 (centres undefined) | 8.30 | 7.07 |
| COc1ccc(C(CNC(=O)Nc2cccc3cnccc23)Cc2cccnc2)cc1 (centres undefined) | 6.24 | 6.74 |

The next lines start with the values.

| pKi [1] | pIC50 [2] | Compound |
| --- | --- | --- |
| 8.40 | 7.92 | O=C(Nc1cccc2cnccc12)NC1CCc2cc(F)ccc2C1Cc1ccccc1 (centres undefined) |
| 8.70 | 7.89 | COc1ccc2c(c1)CCC(NC(=O)Nc1cccc3cnccc13)C2Cc1cccc(Cl)c1 (centres undefined) |
| 7.96 | 7.20 | O=C(Nc1cccc2cnccc12)NC1CCc2cc(Cl)ccc2C1Cc1ccccc1 (centres undefined) |
| 8.70 | 7.77 | O=C(Nc1cccc2cnccc12)NC1CCc2cc(Br)ccc2C1Cc1ccccc1 (centres undefined) |
| – | 6.70 | O=C(Nc1cccc2cnccc12)NC1CCc2cc(O)ccc2C1Cc1ccccc1 (centres undefined) |
| 9.00 | 7.66 | COc1ccc2c(c1)CCC(NC(=O)Nc1cccc3cnccc13)C2Cc1ccc(Br)cc1 (centres undefined) |
| 7.80 | 7.08 | O=C(Nc1cccc2cnccc12)NC1CCc2cc(F)ccc2C1Cc1ccoc1 (centres undefined) |
| – | < 6.00 | N#CCC1c2ccc(Cl)cc2CCC1NC(=O)Nc1cccc2cnccc12 (centres undefined) |
| 9.10 | 6.46 | O=C(Nc1cccc2cnccc12)NC1CCc2cc(F)ccc2C1CC1CC1 (centres undefined) |
| 8.70 | 7.00 | C=CCC1c2ccc(F)cc2CCC1NC(=O)Nc1cccc2cnccc12 (centres undefined) |
| – | < 6.00 | COc1ccc2c(c1)CCC(NC(=O)Nc1cccc3cnccc13)C2Cc1cccnc1 (centres undefined) |
| 8.40 | 6.85 | O=C(Nc1cccc2cnccc12)NC1CCc2cc(F)ccc2C1Cc1cccs1 (centres undefined) |
| 8.52 | 7.60 | COc1ccc2c(c1)CCC(NC(=O)Nc1cccc3cnccc13)C2Cc1ccccc1 (centres undefined) |
| 9.00 | 8.00 | O=C(Nc1cccc2cnccc12)NC1CCc2cc(F)ccc2C1Cc1ccc(C(F)(F)F)cc1 (centres undefined) |
